Results reported in ChEMBL document CHEMBL6134765, “Rapid identification of novel indolylarylsulfone derivatives as potent HIV-1 NNRTIs via miniaturized CuAAC click-chemistry-based combinatorial libraries” (RSC Med Chem, 2025).

Assays:
[1] = target: Human immunodeficiency virus type 1 reverse transcriptase (Human immunodeficiency virus 1) (UniProt Q72547); assay: Inhibition of recombinant HIV-1 reverse transcriptase at 0.66 mM incubated for 1 hr by ELISA relative to control
Method in brief: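 Each library compound was tested directly as the crude click mixture (diluted in DMSO to 2 mM per well) against HIV-1 RT at 0.66 mM, using an ELISA-based RT kit following the kit protocol. Blank controls held DMSO, TBTA, CuSO4·5H2O and sodium ascorbate. Inhibition is expressed as a percentage.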

[2] = system: Human immunodeficiency virus 1; assay: Antiviral activity against wild-type HIV-1 IIIB infected in human MT4 cells incubated for 5 days by spectrophometry based MTT assay; format: functional, organism-based; settings: Human immunodeficiency virus 1, IIIB, MT4, 120 h
Method in brief: (§1)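 MTT protection assay in MT-4 cells infected with HIV-1 IIIB or HIV-2 ROD. EC50 is the compound concentration giving 50% protection of the cultures against virus-induced cytotoxicity.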

[3] = system: Human immunodeficiency virus 2; assay: Antiviral activity against HIV-2 ROD infected in human MT4 cells incubated for 5 days by spectrophotometry based MTT assay; format: functional, organism-based; settings: Human immunodeficiency virus 2, ROD, MT4, 120 h; method in brief: as §1
[4] = Cytotoxicity against human MT4 cells assessed as reduction in cell viability incubated for 5 days by MTT assay; format: toxicity, cell-based; settings: time 5 day
Method in brief: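 Mock-infected MT-4 cultures were read by MTT for cell viability. CC50 is the concentration that reduces viability by 50%.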

[5] = Selectivity index, ratio of CC50 for cytotoxicity against human MT4 cells to EC50 for antiviral activity against wild-type HIV-1 IIIB infected in human MT4 cells; format: toxicity, cell-based; settings: read-out: Ratio CC50/EC50
Method in brief: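 Selectivity index is calculated as CC50 (mock-infected MT-4, MTT) divided by EC50 (HIV-1 IIIB protection of MT-4, MTT).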

[6] = system: Human immunodeficiency virus 1; assay: Antiviral activity against HIV-1 harboring L100I mutant infected in human MT4 cells assessed as inhibition of virus induced cytotoxicity incubated for 5 days by spectrophometry based MTT assay; format: functional, organism-based; settings: Human immunodeficiency virus 1, MT4, 120 h
Method in brief: (§2)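 MT-4 cells (from Dr. N. Yamamoto, Yamaguchi University) infected with single-mutant (L100I, K103N, Y181C, Y188L, E138K) or double-mutant (F227L/V106A; RES056 = K103N/Y181C) HIV-1 strains. Protection against virus-induced cytotoxicity was read by the MTT method. EC50 is the concentration giving 50% protection of the cell cultures.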

[7] = system: Human immunodeficiency virus 1; assay: Antiviral activity against HIV-1 harboring K103N mutant infected in human MT4 cells assessed as inhibition of virus induced cytotoxicity incubated for 5 days by spectrophometry based MTT assay; format: functional, organism-based; settings: Human immunodeficiency virus 1, MT4, 120 h; method in brief: as §2
[8] = system: Human immunodeficiency virus 1; assay: Antiviral activity against HIV-1 harboring Y181C mutant infected in human MT4 cells assessed as inhibition of virus induced cytotoxicity incubated for 5 days by spectrophometry based MTT assay; format: functional, organism-based; settings: Human immunodeficiency virus 1, MT4, 120 h; method in brief: as §2
[9] = system: Human immunodeficiency virus 1; assay: Antiviral activity against HIV-1 harboring Y188L mutant infected in human MT4 cells assessed as inhibition of virus induced cytotoxicity incubated for 5 days by spectrophometry based MTT assay; format: functional, organism-based; settings: Human immunodeficiency virus 1, MT4, 120 h; method in brief: as §2
[10] = system: Human immunodeficiency virus 1; assay: Antiviral activity against HIV-1 harboring E138K mutant infected in human MT4 cells assessed as inhibition of virus induced cytotoxicity incubated for 5 days by spectrophometry based MTT assay; format: functional, organism-based; settings: Human immunodeficiency virus 1, MT4, 120 h; method in brief: as §2
[11] = system: Human immunodeficiency virus 1; assay: Antiviral activity against HIV-1 harboring F227L/V106A double mutant infected in human MT4 cells assessed as inhibition of virus induced cytotoxicity incubated for 5 days by spectrophometry based MTT assay; format: functional, organism-based; settings: Human immunodeficiency virus 1, MT4, 120 h; method in brief: as §2
[12] = system: Human immunodeficiency virus 1; assay: Antiviral activity against HIV-1 harboring RES056 mutant infected in human MT4 cells assessed as inhibition of virus induced cytotoxicity incubated for 5 days by spectrophometry based MTT assay; format: functional, organism-based; settings: Human immunodeficiency virus 1, MT4, 120 h; method in brief: as §2

## Cc1cc(C)cc(S(=O)(=O)c2c(C(=O)NCc3cn(Cc4ccc([N+](=O)[O-])cc4)nn3)[nH]c3ccc(Cl)cc23)c1
[1]
  inhibition: < 85%

## Cc1cc(C)cc(S(=O)(=O)c2c(C(=O)NCc3cn(CC(=O)Nc4ccc(C(F)(F)F)cc4)nn3)[nH]c3ccc(Cl)cc23)c1
[1]
  inhibition: > 85%
[2]
  EC50: 110 nM
[3]
  EC50: > 17000 nM
[4]
  CC50 at 120 h: 17000 nM
[5]
  selectivity ratio: 148
[6]
  EC50: 590 nM
[7]
  EC50: 1720 nM
[8]
  EC50: > 7410 nM
[9]
  EC50: 400 nM
[10]
  EC50: 2220 nM
[11]
  EC50: > 17000 nM
[12]
  EC50: > 17000 nM

## Cc1cc(C)cc(S(=O)(=O)c2c(C(=O)NCc3cn(CCN4C(=O)c5ccccc5C4=O)nn3)[nH]c3ccc(Cl)cc23)c1
[1]
  inhibition: < 85%

## Cc1ccnc2c1NC(=O)c1cccnc1N2C1CC1 [NEVIRAPINE]
[4]
  CC50 at 120 h: > 15000 nM
[5]
  selectivity ratio: > 92
[9]
  EC50: ≥ 7700 nM
[11]
  EC50: ≥ 5410 nM
[12]
  EC50: > 15000 nM

## Cc1cc(C)cc(S(=O)(=O)c2c(C(=O)NCc3cn(Cc4ccccc4[N+](=O)[O-])nn3)[nH]c3ccc(Cl)cc23)c1
[1]
  inhibition: > 85%
[2]
  EC50: 24 nM
[3]
  EC50: > 216000 nM
[4]
  CC50 at 120 h: > 216000 nM
[5]
  selectivity ratio: > 9120
[6]
  EC50: 150 nM
[7]
  EC50: 510 nM
[8]
  EC50: 290 nM
[9]
  EC50: 20800 nM
[10]
  EC50: 150 nM
[11]
  EC50: 1560 nM
[12]
  EC50: > 194000 nM

## Cc1cc(C)cc(S(=O)(=O)c2c(C(=O)NCc3cn(Cc4cccc([N+](=O)[O-])c4)nn3)[nH]c3ccc(Cl)cc23)c1
[1]
  inhibition: > 85%
[2]
  EC50: 230 nM
[3]
  EC50: > 216000 nM
[4]
  CC50 at 120 h: > 216000 nM
[5]
  selectivity ratio: > 939
[6]
  EC50: 1900 nM
[7]
  EC50: 2840 nM
[8]
  EC50: 3040 nM
[9]
  EC50: 152000 nM
[10]
  EC50: 1300 nM
[11]
  EC50: 9410 nM
[12]
  EC50: > 216000 nM

## Cc1cc(C)cc(S(=O)(=O)c2c(C(=O)NCc3cn(CCCc4ccccc4)nn3)[nH]c3ccc(Cl)cc23)c1
[1]
  inhibition: > 85%
[2]
  EC50: 390 nM
[3]
  EC50: > 117000 nM
[4]
  CC50 at 120 h: 117000 nM
[5]
  selectivity ratio: 302
[6]
  EC50: 1870 nM
[7]
  EC50: 3250 nM
[8]
  EC50: 2710 nM
[9]
  EC50: > 117000 nM
[10]
  EC50: 1390 nM
[11]
  EC50: 9700 nM
[12]
  EC50: > 117000 nM

## Cc1ccc(Cn2cc(CNC(=O)c3[nH]c4ccc(Cl)cc4c3S(=O)(=O)c3cc(C)cc(C)c3)nn2)cc1
[1]
  inhibition: < 85%

## Cc1cc(C)cc(S(=O)(=O)c2c(C(=O)NCc3cn(CC(=O)NC4CC4)nn3)[nH]c3ccc(Cl)cc23)c1
[1]
  inhibition: < 85%

## Nc1ccn([C@@H]2CS[C@H](CO)O2)c(=O)n1 [LAMIVUDINE]
[4]
  CC50 at 120 h: > 87200 nM
[5]
  selectivity ratio: > 17
[9]
  EC50: 3560 nM

## Cc1cccc(Cn2cc(CNC(=O)c3[nH]c4ccc(Cl)cc4c3S(=O)(=O)c3cc(C)cc(C)c3)nn2)c1
[1]
  inhibition: < 85%

## Cc1cc(C)cc(S(=O)(=O)c2c(C(=O)NCc3cn(Cc4ccc5ccccc5c4)nn3)[nH]c3ccc(Cl)cc23)c1
[1]
  inhibition: < 85%

## COc1cccc(Cn2cc(CNC(=O)c3[nH]c4ccc(Cl)cc4c3S(=O)(=O)c3cc(C)cc(C)c3)nn2)c1
[1]
  inhibition: < 85%

## Cc1cc(C)cc(S(=O)(=O)c2c(C(=O)NCc3cn(-c4ccc(C(=O)O)cc4)nn3)[nH]c3ccc(Cl)cc23)c1
[1]
  inhibition: < 85%

## Cc1cc(C#N)cc(C)c1Oc1nc(Nc2ccc(C#N)cc2)nc(N)c1Br [ETRAVIRINE]
[4]
  CC50 at 120 h: > 6330 nM
[5]
  selectivity ratio: > 1640
[11]
  EC50: 18 nM
[12]
  EC50: 38 nM

## Cc1cc(C)cc(S(=O)(=O)c2c(C(=O)NCc3cn(CC(=O)Nc4ccccc4)nn3)[nH]c3ccc(Cl)cc23)c1
[1]
  inhibition: < 85%

## Cc1cc(C)cc(S(=O)(=O)c2c(C(=O)NCc3cn(Cc4ccc(C#N)cc4)nn3)[nH]c3ccc(Cl)cc23)c1
[1]
  inhibition: < 85%

## Cc1cc(C)cc(S(=O)(=O)c2c(C(=O)NCc3cn(-c4ccc(C(=O)O)cc4Cl)nn3)[nH]c3ccc(Cl)cc23)c1
[1]
  inhibition: < 85%

## Cc1cc(C)cc(S(=O)(=O)c2c(C(=O)NCc3cn(Cc4ccccc4C#N)nn3)[nH]c3ccc(Cl)cc23)c1
[1]
  inhibition: < 85%

## Cc1cc(C)cc(S(=O)(=O)c2c(C(=O)NCc3cn(Cc4cccc(Cl)c4)nn3)[nH]c3ccc(Cl)cc23)c1
[1]
  inhibition: < 85%

## Cc1cc(C)cc(S(=O)(=O)c2c(C(=O)NCc3cn(Cc4ccccc4C)nn3)[nH]c3ccc(Cl)cc23)c1
[1]
  inhibition: < 85%

## Cc1cc(C)cc(S(=O)(=O)c2c(C(=O)NCc3cn(CC(=O)N4CCCC4)nn3)[nH]c3ccc(Cl)cc23)c1
[1]
  inhibition: < 85%

## Cc1cc(C)cc(S(=O)(=O)c2c(C(=O)NCc3cn(Cc4ccccc4Cl)nn3)[nH]c3ccc(Cl)cc23)c1
[1]
  inhibition: < 85%

## COc1ccccc1Cn1cc(CNC(=O)c2[nH]c3ccc(Cl)cc3c2S(=O)(=O)c2cc(C)cc(C)c2)nn1
[1]
  inhibition: < 85%

## Cc1cc(C)cc(S(=O)(=O)c2c(C(=O)NCc3cn(Cc4ccc(C(N)=O)cc4)nn3)[nH]c3ccc(Cl)cc23)c1
[1]
  inhibition: < 85%

## Cc1cc(C)cc(S(=O)(=O)c2c(C(=O)NCc3cn(CC(=O)Nc4ccc(S(C)(=O)=O)cc4)nn3)[nH]c3ccc(Cl)cc23)c1
[1]
  inhibition: < 85%

## Cc1cc(C)cc(S(=O)(=O)c2c(C(=O)NCc3cn(-c4cc5ccccc5s4)nn3)[nH]c3ccc(Cl)cc23)c1
[1]
  inhibition: < 85%

## COC(=O)c1cccc(-n2cc(CNC(=O)c3[nH]c4ccc(Cl)cc4c3S(=O)(=O)c3cc(C)cc(C)c3)nn2)c1
[1]
  inhibition: < 85%

## Cc1cc(C)cc(S(=O)(=O)c2c(C(=O)NCc3cn(Cc4ccc(Cl)cc4)nn3)[nH]c3ccc(Cl)cc23)c1
[1]
  inhibition: < 85%

## Cc1cc(C)cc(S(=O)(=O)c2c(C(=O)NCc3cn(CCc4ccsc4)nn3)[nH]c3ccc(Cl)cc23)c1
[1]
  inhibition: < 85%

## Cc1cc(C)cc(S(=O)(=O)c2c(C(=O)NCc3cn(CC(=O)N4CCOCC4)nn3)[nH]c3ccc(Cl)cc23)c1
[1]
  inhibition: < 85%

## Cc1cn([C@H]2C[C@H](N=[N+]=[N-])[C@@H](CO)O2)c(=O)[nH]c1=O [ZIDOVUDINE]
[2]
  EC50: 19 nM
[4]
  CC50 at 120 h: > 7480 nM
[5]
  selectivity ratio: > 397
[11]
  EC50: 9 nM
[12]
  EC50: 2 nM

## Cc1cc(C)cc(S(=O)(=O)c2c(C(=O)NCc3cn(Cc4ccc(S(N)(=O)=O)cc4)nn3)[nH]c3ccc(Cl)cc23)c1
[1]
  inhibition: < 85%

## Cc1cc(C)cc(S(=O)(=O)c2c(C(=O)NCc3cn([C@H]4C[C@H](n5cc(C)c(=O)[nH]c5=O)O[C@@H]4CO)nn3)[nH]c3ccc(Cl)cc23)c1 (single isomer, unassigned)
[1]
  inhibition: < 85%

## Cc1cc(C)cc(S(=O)(=O)c2c(C(=O)NCc3cn(-c4ccc5c(c4)OCO5)nn3)[nH]c3ccc(Cl)cc23)c1
[1]
  inhibition: < 85%
